Measurements published in ChEMBL document CHEMBL4257561, “7-Deacetyl-10-alkylthiocolchicine derivatives - new compounds with potent anticancer and fungicidal activity” (Medchemcomm, 2018).
Values after ≈ are worked out from the molar mass of the structure shown.

Key:
[1] = tested on: Talaromyces funiculosus; assay: microbe, parasite or virus in culture; format: functional; conditions: BAM22 ATCC 11797, 168 h
[2] = tested on: Trichoderma viride; assay: Fungicidal activity against Trichoderma viride Pers after 7 days by microtiter method; format: functional; conditions: 168 h
Outline: (§1)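 Single-spore isolates kept on PDA slants. Spore suspensions ([…] CFU/mL) taken from two-week slants. Compound stock was 10 mg in 200 µL methanol; 10 µL of stock added to 100 µL PDA (39 g/L) per well, then 10 µL spores. Incubated aerobically 7 days, 28±1°C, RH >95%, dark. Growth scored on a three-point scale (+/±/−). Triplicates, with untreated and IPBC controls.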

[3] = tested on: MDA-MB-231; assay: cells; format: functional, cell-based; conditions: Homo sapiens, MDA-MB-231, 72 h
[4] = tested on: DLD-1; assay: cells; format: functional, cell-based; conditions: Homo sapiens, DLD-1, 72 h
[5] = tested on: Penicillium cyclopium; assay: Fungicidal activity against Penicillium cyclopium Westling after 7 days by microtiter method; format: functional; conditions: 168 h
Outline: as §1

[6] = tested on: Chaetomium globosum; assay: Fungicidal activity against Chaetomium globosum BAM12 ATCC 6205 after 7 days by microtiter method; format: functional; conditions: BAM12 ATCC 6205, 168 h
Outline: as §1

[7] = tested on: Aureobasidium pullulans; assay: Fungicidal activity against Aureobasidium pullulans BAM10 ATCC 9348 after 7 days by microtiter method; format: functional; conditions: BAM10 ATCC 9348, 168 h
Outline: as §1

[8] = tested on: MCF7; assay: cells; format: functional, cell-based; conditions: Homo sapiens, MCF7, 72 h
[9] = tested on: Paecilomyces variotii; assay: microbe, parasite or virus in culture; format: functional; conditions: BAM19 ATCC 18502, 168 h
[10] = tested on: SK-OV-3; assay: cells; format: functional, cell-based; conditions: Homo sapiens, SK-OV-3, 72 h
[11] = tested on: Trichoderma viride; assay: Antifungal activity against Trichoderma viride Pers after 7 days by microtiter method; format: functional; conditions: 168 h
[12] = tested on: Aspergillus versicolor; assay: microbe, parasite or virus in culture; format: functional; conditions: BAM8 ATCC 11730, 168 h
[13] = tested on: Penicillium cyclopium; assay: Antifungal activity against Penicillium cyclopium Westling after 7 days by microtiter method; format: functional; conditions: 168 h
[14] = tested on: Aspergillus versicolor; assay: Fungicidal activity against Aspergillus versicolor BAM8 ATCC 11730 after 7 days by microtiter method; format: functional; conditions: BAM8 ATCC 11730, 168 h
Outline: as §1

[15] = cells; format: cell-based; conditions: Homo sapiens, 72 h
[16] = tested on: Aspergillus niger; assay: microbe, parasite or virus in culture; format: functional; conditions: van Tiegen BAM4 ATCC 6275, 168 h
[17] = tested on: SK-OV-3; assay: cells; format: functional, cell-based; conditions: Homo sapiens, SK-OV-3, 72 h; remark: listed apart in the source
[18] = tested on: Paecilomyces variotii; assay: Fungicidal activity against Paecilomyces variotii BAM19 ATCC 18502 after 7 days by microtiter method; format: functional; conditions: BAM19 ATCC 18502, 168 h
Outline: as §1

[19] = tested on: Chaetomium globosum; assay: microbe, parasite or virus in culture; format: functional; conditions: BAM12 ATCC 6205, 168 h
[20] = tested on: LoVo; assay: cells; format: functional, cell-based; conditions: Homo sapiens, 72 h
[21] = tested on: Talaromyces funiculosus; assay: Fungicidal activity against Penicillium funiculosum BAM22 ATCC 11797 after 7 days by microtiter method; format: functional; conditions: BAM22 ATCC 11797, 168 h
Outline: as §1

[22] = tested on: Aspergillus niger; assay: Fungicidal activity against Aspergillus niger van Tiegen BAM4 ATCC 6275 after 7 days by microtiter method; format: functional; conditions: van Tiegen BAM4 ATCC 6275, 168 h
Outline: as §1

[23] = tested on: Aureobasidium pullulans; assay: microbe, parasite or virus in culture; format: functional; conditions: BAM10 ATCC 9348, 168 h

Compound | MFC [1] [µg/mL] | MFC [2] [µg/mL] | IC50 [4] [nM] | MFC [5] [µg/mL] | MFC [6] [µg/mL] | MFC [7] [µg/mL] | MFC [9] [µg/mL] | IC50 [10] [nM] | MFC [11] [µg/mL] | MFC [12] [µg/mL] | MIC [13] [µg/mL] | MFC [14] [µg/mL] | IC50 [15] [nM] | MFC [16] [µg/mL] | IC50 [17] [nM] | MFC [18] [µg/mL] | MIC [19] [µg/mL] | MFC [21] [µg/mL] | MFC [22] [µg/mL] | MIC [23] [µg/mL] | further results
CCCSc1ccc2c(cc1=O)[C@@H](N)CCc1cc(OC)c(OC)c(OC)c1-2 | 2000 (≈ 4980 µM) | 2000 (≈ 4980 µM) | 3420 | 2000 (≈ 4980 µM) | > 4000 | > 4000 | 1000 (≈ 2490 µM) | 22 | 2000 (≈ 4980 µM) | > 4000 | 2000 (≈ 4980 µM) | > 4000 | 670 | > 4000 | 46 | 1000 (≈ 2490 µM) | > 4000 | 2000 (≈ 4980 µM) | > 4000 | > 4000 | IC50 [3]: 4240 nM; IC50 [8]: 2080 nM; IC50 [20]: 3830 nM
COc1cc2c(c(OC)c1OC)-c1ccc(SC(C)C)c(=O)cc1[C@@H](N)CC2 | 1000 (≈ 2490 µM) | 2000 (≈ 4980 µM) | 6260 | 500 (≈ 1250 µM) | 130 (≈ 324 µM) | 260 (≈ 648 µM) | 1000 (≈ 2490 µM) | 4 | 2000 (≈ 4980 µM) | > 4000 | 500 (≈ 1250 µM) | > 4000 | 1680 | > 4000 | 27 | 1000 (≈ 2490 µM) | 130 (≈ 324 µM) | 1000 (≈ 2490 µM) | > 4000 | 260 (≈ 648 µM) | IC50 [3]: 5000 nM; IC50 [8]: 4900 nM; IC50 [20]: 130 nM
O=C(/C=C/c1ccccc1)c1ccccc1 [CHALCONE] | 130 (≈ 624 µM) | 500 (≈ 2400 µM) | – | 260 (≈ 1250 µM) | 130 (≈ 624 µM) | 500 (≈ 2400 µM) | 1000 (≈ 4800 µM) | – | 500 (≈ 2400 µM) | 2000 (≈ 9600 µM) | 260 (≈ 1250 µM) | 2000 (≈ 9600 µM) | – | 65 (≈ 312 µM) | – | 1000 (≈ 4800 µM) | 130 (≈ 624 µM) | 130 (≈ 624 µM) | 65 (≈ 312 µM) | 500 (≈ 2400 µM) | –
COc1cc2c(c(OC)c1OC)-c1ccc(OC)c(=O)cc1[C@@H](NC(C)=O)CC2 [COLCHICINE] | > 4000 | > 4000 | 43 | > 4000 | > 4000 | 0.001 (≈ 0.0025 µM) | > 4000 | 198 | > 4000 | > 4000 | > 4000 | > 4000 | 586 | > 4000 | 210 | > 4000 | > 4000 | > 4000 | > 4000 | 0.001 (≈ 0.0025 µM) | IC50 [3]: 25 nM; IC50 [8]: 41 nM; IC50 [20]: 119 nM
COc1cccc2c1C(=O)c1c(O)c3c(c(O)c1C2=O)C[C@@](O)(C(=O)CO)C[C@@H]3O[C@H]1C[C@H](N)[C@H](O)[C@H](C)O1 [DOXORUBICIN] | – | – | 145 | – | – | – | – | 32.6 | – | – | – | – | 850 | – | 128 | – | – | – | – | – | IC50 [20]: 78.3 nM
CCCCNC(=O)OCC#CI [IODOCARB] | 2 (≈ 7.12 µM) | 100 (≈ 356 µM) | – | 2 (≈ 7.12 µM) | 5 (≈ 17.8 µM) | 1 (≈ 3.56 µM) | 2 (≈ 7.12 µM) | – | 100 (≈ 356 µM) | 2 (≈ 7.12 µM) | 2 (≈ 7.12 µM) | 2 (≈ 7.12 µM) | – | 2 (≈ 7.12 µM) | – | 2 (≈ 7.12 µM) | 5 (≈ 17.8 µM) | 2 (≈ 7.12 µM) | 2 (≈ 7.12 µM) | 1 (≈ 3.56 µM) | –
